Data reported in ChEMBL document CHEMBL4138095, “Thiosemicarbazones and 4-thiazolidinones indole-based derivatives: Synthesis, evaluation of antiproliferative activity, cell death mechanisms and topoisomerase inhibition assay” (Eur J Med Chem, 2017).
The source made the active and inactive calls. The calls are words filed in the database; no cut-off is given here.

Key:
[1] = target: DNA topoisomerase 2-alpha (Homo sapiens) (UniProt P11388); test: Inhibition of recombinant human topoisomerase-2alpha assessed as reducton in relaxation of supercoiled pUC19 DNA at 50 to 100 uM after 30 mins by ethidium bromide staining-based gel electrophoresis assay
In short: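 Supercoiled pUC19 (100 ng) with 4 units recombinant human topo IIα (p170) in relaxation buffer, ± compound at 50 or 100 µM or m-AMSA control, 30 min at 37 °C; stopped with 1% SDS, proteinase K digested; products resolved by agarose gel, ethidium bromide stained, imaged under UV.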

[2] = Growth inhibition of human HaCaT cells after 48 hrs by sulforhodamine B dye-based spectrophotometric assay; format: cell-based
K562 = test: Growth inhibition of human K562 cells after 48 hrs by sulforhodamine B dye-based spectrophotometric assay; format: functional; details: K562, 48 h
NCI/ADR-RES = test: Growth inhibition of human NCI-ADR-RES cells after 48 hrs by sulforhodamine B dye-based spectrophotometric assay; format: functional
U-251 = test: Growth inhibition of human U251 cells after 48 hrs by sulforhodamine B dye-based spectrophotometric assay; format: functional; details: U-251, 48 h
NCI-H460 = test: Growth inhibition of human NCI-H460 cells after 48 hrs by sulforhodamine B dye-based spectrophotometric assay; format: functional; details: NCI-H460, 48 h
786-0 = test: Growth inhibition of human 786-0 cells after 48 hrs by sulforhodamine B dye-based spectrophotometric assay; format: functional; details: 786-0, 48 h
OVCAR-3 = test: Growth inhibition of human OVCAR3 cells after 48 hrs by sulforhodamine B dye-based spectrophotometric assay; format: functional; details: OVCAR-3, 48 h
MCF7 = test: Growth inhibition of human MCF7 cells after 48 hrs by sulforhodamine B dye-based spectrophotometric assay; format: functional; details: MCF7, 48 h
HT-29 [3] = test: Growth inhibition of human HT-29 cells after 48 hrs by sulforhodamine B dye-based spectrophotometric assay; format: functional; details: HT-29, 48 h
Calf thymus DNA [4] = test: Binding affinity to calf thymus DNA by fluorescence spectra analysis; format: nucleic-acid assay; details: Bos taurus
In short: (§1)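 Fluorescence of 15 μM ligand in 0.01 M Tris, pH 7.6, 25 °C, 1 cm quartz cuvette; excitation 335 nm, emission 435 nm (spectra 370–700 nm); ctDNA (0–100 μM) added stepwise into the cell; quenching analysed by Stern-Volmer plot to give Ksv.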

HT-29 [5] = test: Cell cycle arrest in human HT-29 cells assessed as accumulation at G1 phase at 5 uM after 24 hrs by propidium iodide staining-based flow cytometric method (reference value: 46.1 +/- 2.1%); format: functional
HT-29 [6] = test: Cell cycle arrest in human HT-29 cells assessed as accumulation at G2/M phase at 10 uM after 24 hrs by propidium iodide staining-based flow cytometric method (reference value: 32.5 +/- 2.3%); format: functional
HT-29 [7] = test: Cell cycle arrest in human HT-29 cells assessed as accumulation at G2/M phase at 5 uM after 24 hrs by propidium iodide staining-based flow cytometric method (reference value: 32.5 +/- 2.3%); format: functional
HT-29 [8] = test: Cell cycle arrest in human HT-29 cells assessed as accumulation at sub-G1 phase at 10 uM after 24 hrs by propidium iodide staining-based flow cytometric method (reference value: 3.5 +/- 0.7%); format: functional
HT-29 [9] = test: Cell cycle arrest in human HT-29 cells assessed as accumulation at G2/M phase at 30 uM after 24 hrs by propidium iodide staining-based flow cytometric method (reference value: 32.5 +/- 2.3%); format: functional
Calf thymus DNA [10] = test: Binding affinity to calf thymus DNA assessed as maximum absorption peak at 10 to 80 uM after 10 mins by UV-visible absorption assay (reference value: 334 nm); format: nucleic-acid assay; details: Bos taurus
In short: (§2)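 ctDNA in Tris-HCl (0.01 M, pH 7.6), sonicated 5 min; concentration from ε260 6600 M⁻¹ cm⁻¹, as base-pair equivalents. Ligand from 1 mM DMSO stock diluted in buffer (10–80 μM), titrated with increasing ctDNA, stirred 10 min at room temperature, UV-vis read in 1 cm quartz cuvette; hyperchromicity with 100 µM ctDNA versus free ligand; Kb by curve fitting.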

Calf thymus DNA [11] = test: Binding affinity to calf thymus DNA assessed as hyperchromicity after 10 mins by UV-visible absorption assay; format: nucleic-acid assay; details: Bos taurus; in short: as §2
HT-29 [12] = test: Cell cycle arrest in human HT-29 cells assessed as accumulation at sub-G1 phase at 5 uM after 24 hrs by propidium iodide staining-based flow cytometric method (reference value: 3.5 +/- 0.7%); format: functional
HT-29 [13] = test: Cell cycle arrest in human HT-29 cells assessed as accumulation at S phase at 10 uM after 24 hrs by propidium iodide staining-based flow cytometric method (reference value: 17.2 +/- 1.2%); format: functional
HT-29 [14] = test: Cell cycle arrest in human HT-29 cells assessed as accumulation at sub-G1 phase at 30 uM after 24 hrs by propidium iodide staining-based flow cytometric method (reference value: 3.5 +/- 0.7%); format: functional
Calf thymus DNA [15] = test: Binding affinity to calf thymus DNA assessed as hyperchromicity at 100 uM after 10 mins by UV-visible absorption assay relative to control; format: nucleic-acid assay; details: Bos taurus; in short: as §2
HT-29 [16] = test: Induction of apoptosis in human HT-29 cells assessed as increase in cell subpopulation with phosphatidylserine externalization at 5 uM after 24 hrs by annexin-V-PE/7-AAD staining-based flow cytometry; format: functional
In short: (§3)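 HT-29 seeded 2×10^5 cells/well, 24 h; treated 24 h at 5–50 μM (vehicle DMSO 0.1%); trypsinized, 1×10^5 cells in PBS plus binding buffer with annexin-V-PE and 7-AAD, 20 min dark, room temperature; 5000 events per experiment by flow cytometry; mean ± SE, two independent experiments in triplicate; ANOVA/Tukey.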

HT-29 [17] = test: Cell cycle arrest in human HT-29 cells assessed as accumulation at S phase at 5 uM after 24 hrs by propidium iodide staining-based flow cytometric method (reference value: 17.2 +/- 1.2%); format: functional
HT-29 [18] = test: Cell cycle arrest in human HT-29 cells assessed as accumulation at G1 phase at 10 uM after 24 hrs by propidium iodide staining-based flow cytometric method (reference value: 46.1 +/- 2.1%); format: functional
HT-29 [19] = test: Cell cycle arrest in human HT-29 cells assessed as accumulation at G1 phase at 30 uM after 24 hrs by propidium iodide staining-based flow cytometric method (reference value: 46.1 +/- 2.1%); format: functional
HT-29 [20] = test: Induction of apoptosis in human HT-29 cells after 24 hrs by annexin-V-PE/7-AAD staining-based flow cytometry; format: functional, cell-based; in short: as §3
Calf thymus DNA [21] = test: Binding affinity to calf thymus DNA at 15 uM by fluorescence spectra analysis; format: nucleic-acid assay; details: Bos taurus; in short: as §1
HT-29 [22] = test: Cell cycle arrest in human HT-29 cells assessed as accumulation at S phase at 30 uM after 24 hrs by propidium iodide staining-based flow cytometric method (reference value: 17.2 +/- 1.2%); format: functional
[23] = Binding affinity to DNA (unknown origin)
HT-29 [24] = test: Cell cycle arrest in human HT-29 cells assessed as accumulation at G1 phase at 1.25 nM after 24 hrs by propidium iodide staining-based flow cytometric method (reference value: 46.1 +/- 2.1%)
HT-29 [25] = test: Cell cycle arrest in human HT-29 cells assessed as accumulation at G2/M phase at 1.25 nM after 24 hrs by propidium iodide staining-based flow cytometric method (reference value: 32.5 +/- 2.3%)
HT-29 [26] = test: Cell cycle arrest in human HT-29 cells assessed as accumulation at S phase at 1.25 nM after 24 hrs by propidium iodide staining-based flow cytometric method (reference value: 17.2 +/- 1.2%)
HT-29 [27] = test: Cell cycle arrest in human HT-29 cells assessed as accumulation at sub-G1 phase at 1.25 nM after 24 hrs by propidium iodide staining-based flow cytometric method (reference value: 3.5 +/- 0.7%)

Sequence of DNA topoisomerase 2-alpha (Homo sapiens) (P11388 whole entry): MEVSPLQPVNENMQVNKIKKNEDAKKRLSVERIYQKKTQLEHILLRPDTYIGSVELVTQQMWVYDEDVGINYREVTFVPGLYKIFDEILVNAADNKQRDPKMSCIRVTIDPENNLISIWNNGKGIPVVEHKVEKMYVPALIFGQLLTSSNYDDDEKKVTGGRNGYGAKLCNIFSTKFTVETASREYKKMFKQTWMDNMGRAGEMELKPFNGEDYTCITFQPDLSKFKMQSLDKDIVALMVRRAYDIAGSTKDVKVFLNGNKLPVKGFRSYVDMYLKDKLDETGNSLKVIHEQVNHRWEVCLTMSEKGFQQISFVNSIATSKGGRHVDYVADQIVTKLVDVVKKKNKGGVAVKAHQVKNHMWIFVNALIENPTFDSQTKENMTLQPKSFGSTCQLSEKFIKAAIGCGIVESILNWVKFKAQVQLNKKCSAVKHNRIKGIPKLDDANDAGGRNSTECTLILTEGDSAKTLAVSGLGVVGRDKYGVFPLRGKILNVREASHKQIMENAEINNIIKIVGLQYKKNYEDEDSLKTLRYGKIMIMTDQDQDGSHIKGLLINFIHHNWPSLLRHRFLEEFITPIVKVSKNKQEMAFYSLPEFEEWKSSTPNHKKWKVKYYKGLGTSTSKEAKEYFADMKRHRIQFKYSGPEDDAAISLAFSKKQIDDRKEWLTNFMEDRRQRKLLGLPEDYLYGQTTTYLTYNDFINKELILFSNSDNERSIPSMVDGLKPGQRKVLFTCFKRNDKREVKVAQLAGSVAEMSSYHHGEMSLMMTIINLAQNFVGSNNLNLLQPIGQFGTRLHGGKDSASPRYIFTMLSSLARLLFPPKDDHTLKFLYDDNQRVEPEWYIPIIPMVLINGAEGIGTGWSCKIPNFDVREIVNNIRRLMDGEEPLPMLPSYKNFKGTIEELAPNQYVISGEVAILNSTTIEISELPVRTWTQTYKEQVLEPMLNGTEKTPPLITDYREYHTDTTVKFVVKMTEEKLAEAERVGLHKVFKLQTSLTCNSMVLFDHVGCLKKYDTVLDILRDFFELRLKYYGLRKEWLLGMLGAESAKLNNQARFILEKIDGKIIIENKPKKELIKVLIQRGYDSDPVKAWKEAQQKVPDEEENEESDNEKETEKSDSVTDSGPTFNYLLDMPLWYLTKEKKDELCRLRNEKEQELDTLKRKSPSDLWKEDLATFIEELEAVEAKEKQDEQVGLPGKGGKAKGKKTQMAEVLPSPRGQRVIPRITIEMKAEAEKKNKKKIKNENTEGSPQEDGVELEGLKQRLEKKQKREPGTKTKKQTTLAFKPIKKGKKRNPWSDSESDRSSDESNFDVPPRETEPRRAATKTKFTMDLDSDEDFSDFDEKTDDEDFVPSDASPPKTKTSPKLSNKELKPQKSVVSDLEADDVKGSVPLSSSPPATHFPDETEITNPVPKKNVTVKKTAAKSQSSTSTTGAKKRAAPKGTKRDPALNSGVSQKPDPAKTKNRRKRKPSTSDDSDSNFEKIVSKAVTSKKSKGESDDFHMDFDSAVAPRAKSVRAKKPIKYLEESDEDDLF

| GI50 (K562) [µM] | GI50 (U-251) [µM] | GI50 (NCI-H460) [µM] | GI50 (786-0) [µM] | GI50 (OVCAR-3) [µM] | GI50 (MCF7) [µM] | GI50 (HT-29 [3]) [µM] | SMILES | GI50 at 48 h [2] [µM] | GI50 (NCI/ADR-RES) [µM] | also measured |
| --- | --- | --- | --- | --- | --- | --- | --- | --- | --- | --- |
|  |  |  |  |  |  |  | COc1cc(NS(C)(=O)=O)ccc1Nc1c2ccccc2nc2ccccc12 |  |  | inhibition [1]: Active |
| > 100 | 90.2 | > 100 | 79.1 | > 100 | > 100 | > 100 | Cc1ccc(N2C(=O)CS/C2=N/N=C/c2c[nH]c3ccccc23)cc1 | > 100 | > 100 |  |
| 0.01 | 54.7 | 96.6 | 39.9 | 98.5 | 59.5 | > 100 | Cc1ccc(N2C(=O)CS/C2=N/N=C/c2c[nH]c3ccc(Br)cc23)cc1 | 54 | 64.6 |  |
| 0.93 | 0.14 | 0.09 | 0.11 | 0.22 | 0.07 | 0.23 | COc1cccc2c1C(=O)c1c(O)c3c(c(O)c1C2=O)C[C@@](O)(C(=O)CO)C[C@@H]3O[C@H]1C[C@H](N)[C@H](O)[C@H](C)O1 [DOXORUBICIN] | 0.2 | 0.77 |  |
| > 100 | 72.5 | > 100 | 62.1 | 25.7 | 34.9 | 96.9 | O=C1CS/C(=N/N=C/c2c[nH]c3ccccc23)N1c1cccc2ccccc12 | 63 | 38.6 |  |
| 5.29 | 7.32 | 6.99 | 6.56 | 1.6 | 0.95 | 6.56 | S=C(N/N=C/c1c[nH]c2ccc(Br)cc12)Nc1cccc2ccccc12 | 6.15 | 6.18 |  |
| 0.16 | 8.11 | 11.7 | 3.99 | 3.88 | 2.52 | 1.45 | Cc1ccc(NC(=S)N/N=C/c2c[nH]c3ccccc23)cc1 | 0.99 | 1.46 |  |
| > 100 | 48.8 | > 100 | 29.1 | 5.12 | 6.06 | 27.3 | O=C1CS/C(=N/N=C/c2c[nH]c3ccc(Br)cc23)N1c1cccc2ccccc12 | 6.23 | 12.4 |  |
| 2.12 | 7.49 | 8.48 | 7.58 | 8.22 | 6.81 | 7.87 | S=C(NCCc1ccccc1)N/N=C/c1c[nH]c2ccc(Br)cc12 | 7.85 | 7.14 |  |
| 0.17 | 77.9 | > 100 | 76.3 | > 100 | 15.5 | > 100 | S=C(NCCc1ccccc1)N/N=C/c1c[nH]c2ccccc12 | > 100 | 38.7 |  |
| 0.01 | 0.92 | 0.38 | 0.25 | 0.21 | 0.25 | 0.01 | S=C(N/N=C/c1c[nH]c2ccccc12)Nc1cccc2ccccc12 | 0.59 | 6.48 | KSV (Calf thymus DNA [4]): 1.19 ×10³ /M; Activity (HT-29 [5]): 10.7%; inhibition [1]: Active; Activity (HT-29 [6]): 66.2%; Activity (HT-29 [7]): 80.5%; Activity (HT-29 [8]): 1.6%; Activity (HT-29 [9]): 53.1%; Activity (Calf thymus DNA [10]): 334 nm; Kb (Calf thymus DNA [11]): 4.3 ×10⁴ /M; Activity (HT-29 [12]): 2%; Activity (HT-29 [13]): 5.5%; Activity (HT-29 [14]): 4.8%; Activity (Calf thymus DNA [15]): 13%; Activity (HT-29 [16]): 12.6%; Activity (HT-29 [17]): 6.8%; Activity (HT-29 [18]): 26.7%; Activity (HT-29 [19]): 34.9%; Activity (HT-29 [20]): Dose-dependent effect; Activity (Calf thymus DNA [21]): Active; Activity (HT-29 [22]): 7.3% |
|  |  |  |  |  |  |  | S=C(N/N=C/c1c2ccccc2nc2ccccc12)Nc1cccc2ccccc12 |  |  | Kb [23]: 8.47 ×10⁵ /M |
|  |  |  |  |  |  |  | COc1cc2c(c(OC)c1OC)-c1ccc(OC)c(=O)cc1[C@@H](NC(C)=O)CC2 [COLCHICINE] |  |  | Activity (HT-29 [24]): 14.6%; Activity (HT-29 [25]): 76%; Activity (HT-29 [26]): 5.9%; Activity (HT-29 [27]): 3.5% |
